Data published in ChEMBL document CHEMBL1221182, “Functional characterization of IRESes by an inhibitor of the RNA helicase eIF4A” (Nat Chem Biol, 2006).
The source made the active and inactive calls. The rule behind the calls is not given here.

Key:
[1] = target: Eukaryotic initiation factor 4A-I (Mus musculus, UniProt P60843); assay: Inhibition of eIF4A-mediated cap-dependent protein synthesis in FF-HCV-Ren mRNA transfected Swiss mouse Krebs2 cell extract by [35S]methionine metabolic labeling study
Eukaryotic initiation factor 4A-I, sequence (P60843 whole entry): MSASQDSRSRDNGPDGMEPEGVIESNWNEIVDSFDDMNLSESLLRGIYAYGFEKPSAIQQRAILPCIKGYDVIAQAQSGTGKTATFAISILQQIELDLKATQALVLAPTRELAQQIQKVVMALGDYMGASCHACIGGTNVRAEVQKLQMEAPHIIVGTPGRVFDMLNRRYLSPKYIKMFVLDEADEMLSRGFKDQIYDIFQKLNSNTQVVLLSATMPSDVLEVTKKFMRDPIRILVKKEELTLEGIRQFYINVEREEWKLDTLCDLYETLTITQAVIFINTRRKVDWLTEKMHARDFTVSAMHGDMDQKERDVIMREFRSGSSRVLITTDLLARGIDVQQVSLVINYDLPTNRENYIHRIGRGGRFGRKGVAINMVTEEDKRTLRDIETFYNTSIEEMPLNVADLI
Method in brief: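 Cell-free translation in Krebs-2 extracts programmed with capped bicistronic FF-HCV-Ren transcript: cap-dependent firefly cistron, HCV IRES-driven renilla cistron. Final mRNA 5 µg ml⁻¹, K⁺ 100 mM, compound titrated. Controls carry a matched final DMSO level. Products labeled with [³⁵S]methionine, separated by 10% SDS-PAGE, and autoradiographed. Luciferase activities are read by luminometer and expressed relative to vehicle reactions.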

Nucleic Acid [2] = assay: Inhibition of polio virus IRES-mediated translation in Swiss mouse Krebs2 extract transfected with bicistronic mRNA by [35S]methionine metabolic labeling study; details: Enterovirus C
Method in brief: (§1)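 In vitro translation in Krebs-2 extracts programmed with capped bicistronic transcripts at 5 µg ml⁻¹ mRNA and 100 mM K⁺ final. Firefly and renilla luciferase activities read by luminometer. Alternatively, [³⁵S]methionine-labelled products were run on 10% SDS gels and autoradiographed. Control reactions held the same final DMSO level as the compound reactions.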

[3] = target: Eukaryotic initiation factor 4A-I (Mus musculus) (UniProt P60843); assay: Inhibition of eIF4A-mediated cap-dependent translation in Swiss mouse Krebs2 extract transfected with bicistronic mRNA by [35S]methionine metabolic labeling study; method in brief: as §1
Eukaryotic initiation factor 4A-I (Mus musculus), sequence (P60843 whole entry): as above

[4] = system: Internal ribosome entry site (IRES); assay: Inhibition of HCV IRES-mediated protein synthesis in FF-HCV-Ren mRNA transfected Swiss mouse Krebs2 cell extract at 50 uM by [35S]methionine metabolic labeling study; details: Hepacivirus hominis; method in brief: as §1
[5] = target: Eukaryotic initiation factor 4A-I (Homo sapiens) (UniProt P60842); assay: Inhibition of eIF4A RNA-dependent ATPase activity assessed as rate of ATP hydrolysis
Eukaryotic initiation factor 4A-I (Homo sapiens), sequence (P60842 whole entry): as the sequence (P60843 whole entry) above
Method in brief: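 Recombinant murine eIF4A_I (4.5 µg) was expressed in E. coli BL21(DE3) and purified by Ni-NTA and Q-Sepharose. It was incubated with 1 µM [γ-³²P]ATP and 2.5 µM poly(U). Hydrolysis was quantified by phosphorimager. Rate was plotted against compound concentration relative to 0.5% DMSO.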

Triticum aestivum = assay: Inhibition of 48S ribosome complex formation in wheat germ extract in presence of 1 mM GMP-PNP assessed as increase in unbound mRNA at 50 uM; type: functional
Method in brief: (§2)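 ³²P-labelled CAT mRNA was incubated 10 min in wheat germ extract or rabbit reticulocyte lysate. Additions were 600 µM cycloheximide, 1 mM GMP-PNP, and 50 µM compound or vehicle. Mixtures were sedimented through 10–30% glycerol gradients at 200,000g for 3.5 h. Fraction radioactivity was measured by scintillation counting.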

HeLa [6] = assay: Inhibition of RNA synthesis in human HeLa cells assessed as [3H] Uridine incorporation at 1 uM by scintillation counting; type: functional, cell-based
[7] = target: Eukaryotic initiation factor 4A-I (Homo sapiens) (UniProt P60842); assay: Inhibition of eIF4A-mediated helicase activity by helicase assay
Method in brief: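 Helicase assay used the RNA-1/11 duplex with 0.4 µM recombinant eIF4A_I and 1 mM ATP. Products were separated on gels, dried, and exposed to film at -80 °C for 12 h.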

HeLa [8] = assay: Inhibition of protein synthesis in human HeLa cells at 1 uM by [35S]methionine metabolic labeling study; type: functional, cell-based
[9] = target: Eukaryotic initiation factor 4A-I (Homo sapiens) (UniProt P60842); assay: Induction of eIF4A to [alpha-32P]ATP cross linking relative to control
Method in brief: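 [α-³²P]ATP (2.5 µCi) was UV cross-linked to 1 µg recombinant eIF4A_I or 0.7 µg native eIF4F, with 0.5% DMSO or 50 µM compound. Samples were run on SDS-PAGE and autoradiographed at -70 °C for 12 h. Four experiments.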

[10] = target: Eukaryotic translation initiation factor 4E (Homo sapiens) (UniProt P06730); assay: Inhibition of eIF4E interaction with mRNA cap structure in presence of 0.6 mM m7 GDP at 50 uM by chemical cross-linking assay
Eukaryotic translation initiation factor 4E (Homo sapiens), sequence (P06730 whole entry): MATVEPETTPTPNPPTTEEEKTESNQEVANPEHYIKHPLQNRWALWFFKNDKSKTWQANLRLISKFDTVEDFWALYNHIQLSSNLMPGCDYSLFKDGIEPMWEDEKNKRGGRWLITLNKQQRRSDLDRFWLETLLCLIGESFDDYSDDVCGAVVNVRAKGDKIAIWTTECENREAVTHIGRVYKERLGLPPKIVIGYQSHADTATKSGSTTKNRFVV
Method in brief: (§3)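 Oxidized ³²P cap-labelled CAT mRNA was chemically cross-linked in reactions with 0.9 mM ATP. Protein sources were 1 µg recombinant eIF4A_I, 0.7 µg native eIF4F, or an initiation factor preparation. Competitors were 0.6 mM m⁷GDP or GDP; compound was 50 µM. Samples were RNase A-treated, resolved by SDS-PAGE, and autoradiographed.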

[11] = target: Eukaryotic translation initiation factor 4B (Homo sapiens) (UniProt P23588); assay: Inhibition of eIF4B interaction with mRNA cap structure in presence of 0.6 mM m7GDP at 50 uM by chemical cross-linking assay; method in brief: as §3
Eukaryotic translation initiation factor 4B (Homo sapiens), sequence (P23588 whole entry): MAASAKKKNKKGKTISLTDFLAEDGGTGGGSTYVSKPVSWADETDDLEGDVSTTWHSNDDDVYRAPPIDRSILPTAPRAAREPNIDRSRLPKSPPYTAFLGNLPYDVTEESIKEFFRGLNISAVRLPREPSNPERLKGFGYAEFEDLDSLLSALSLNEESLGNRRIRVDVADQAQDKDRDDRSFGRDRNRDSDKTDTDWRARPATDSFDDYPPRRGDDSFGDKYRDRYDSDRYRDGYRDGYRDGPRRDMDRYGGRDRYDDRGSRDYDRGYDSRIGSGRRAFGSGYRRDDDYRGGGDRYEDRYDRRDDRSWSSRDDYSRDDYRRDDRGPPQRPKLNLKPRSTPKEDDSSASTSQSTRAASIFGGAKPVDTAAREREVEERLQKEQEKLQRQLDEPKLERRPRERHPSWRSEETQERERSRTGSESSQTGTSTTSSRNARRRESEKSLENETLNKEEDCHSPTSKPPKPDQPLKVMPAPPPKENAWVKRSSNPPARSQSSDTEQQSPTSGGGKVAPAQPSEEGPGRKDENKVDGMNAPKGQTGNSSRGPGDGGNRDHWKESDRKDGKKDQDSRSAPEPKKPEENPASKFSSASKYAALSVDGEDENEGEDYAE

[12] = target: Eukaryotic initiation factor 4A-I (Homo sapiens) (UniProt P60842); assay: Inhibition of eIF4A binding to 32p cap-labeled mRNA at 50 uM; method in brief: as §3
HeLa [13] = assay: Disruption of polyribosmes in human HeLa cells at 1 uM after 20 mins; type: functional, cell-based
HeLa [14] = assay: Inhibition of protein synthesis in human HeLa cells at 1 uM after 60 mins by [35S]methionine metabolic labeling study; type: functional, cell-based
[15] = target: Eukaryotic initiation factor 4A (Triticum aestivum) (UniProt P41378); assay: Inhibition of eIF4A-mediated cap-dependent protein synthesis in wheat germ extract transfected with FF-HCV-Ren mRNA by [35S]methionine metabolic labeling study
Eukaryotic initiation factor 4A (Triticum aestivum), sequence (P41378 whole entry): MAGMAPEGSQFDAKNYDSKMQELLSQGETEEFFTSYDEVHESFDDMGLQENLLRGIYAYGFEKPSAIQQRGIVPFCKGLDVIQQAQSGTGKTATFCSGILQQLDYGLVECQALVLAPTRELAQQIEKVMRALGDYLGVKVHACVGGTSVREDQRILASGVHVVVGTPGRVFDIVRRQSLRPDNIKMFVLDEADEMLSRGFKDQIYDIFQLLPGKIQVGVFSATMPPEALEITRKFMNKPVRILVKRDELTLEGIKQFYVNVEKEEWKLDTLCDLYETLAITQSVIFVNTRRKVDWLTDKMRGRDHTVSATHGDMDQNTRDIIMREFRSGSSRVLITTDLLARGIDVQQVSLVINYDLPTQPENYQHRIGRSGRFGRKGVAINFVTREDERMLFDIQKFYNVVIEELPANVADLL
Method in brief: (§4)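 Rabbit reticulocyte lysate or wheat germ extract translations were run to kit instructions. Control reactions carried the same final DMSO concentration as the compound-containing reactions.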

HeLa [16] = assay: Growth inhibition of human HeLa cells at 80 nM after 24 hrs; type: functional, cell-based
[17] = target: Eukaryotic translation initiation factor 4E (Homo sapiens) (UniProt P06730); assay: Inhibition of eIF4E RNA binding activity in presence of 0.6 mM m7GDP at 50 uM; method in brief: as §3
HeLa [18] = assay: Inhibition of DNA synthesis in human HeLa cells assessed as [3H] thymidine incorporation at 1 uM by scintillation counting; type: functional, cell-based
HeLa [19] = assay: Inhibition of protein synthesis in human HeLa cells after 50 mins by [35S]methionine metabolic labeling study; type: functional, cell-based
Nucleic Acid [20] = assay: Inhibition of PTV-1 IRES-mediated translation in Swiss mouse Krebs2 extract transfected with bicistronic mRNA by [35S]methionine metabolic labeling study; details: Porcine teschovirus 1; method in brief: as §1
[21] = target: Eukaryotic initiation factor 4A-I (Mus musculus) (UniProt P60843); assay: Inhibition of eIF4A-mediated cap-dependent protein synthesis in Swiss mouse Krebs2 extract transfected with FF-HCV-Ren mRNA in presence of recombinant eIF4AIf by [35S]methionine metabolic labeling study
Method in brief: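 Krebs-2 translation programmed with FF-HCV-Ren mRNA at 5 µg ml⁻¹ mRNA and 100 mM K⁺ final. Conditions were 0.4 µM compound or 0.004% DMSO, with or without 2.2 µM recombinant eIF4A_If. [³⁵S]methionine products were resolved by SDS-PAGE and autoradiographed. Translational efficiency was taken relative to luciferase from vehicle controls. Three experiments; s.e.m.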

Nucleic Acid [22] = assay: Inhibition of CrPV IRES-mediated translation in Swiss mouse Krebs2 extract transfected with bicistronic mRNA by [35S]methionine metabolic labeling study; method in brief: as §1
[23] = target: Eukaryotic initiation factor 4A-I (Homo sapiens) (UniProt P60842); assay: Inhibition of eIF4A interaction with mRNA cap structure in presence of 0.6 mM m7 GDP at 50 uM by chemical cross-linking assay; method in brief: as §3
[24] = target: Eukaryotic initiation factor 4A-I (Homo sapiens) (UniProt P60842); assay: Inhibition of eIF4A RNA binding activity in presence of 0.6 mM m7GDP at 50 uM; method in brief: as §3
[25] = target: Eukaryotic initiation factor 4A-I (Oryctolagus cuniculus) (UniProt P29562); assay: Inhibition of eIF4A-mediated cap-dependent protein synthesis in rabbit reticulocyte lysate transfected with FF-HCV-Ren mRNA by [35S]methionine metabolic labeling study; method in brief: as §4
Eukaryotic initiation factor 4A-I (Oryctolagus cuniculus), sequence (P29562 whole entry): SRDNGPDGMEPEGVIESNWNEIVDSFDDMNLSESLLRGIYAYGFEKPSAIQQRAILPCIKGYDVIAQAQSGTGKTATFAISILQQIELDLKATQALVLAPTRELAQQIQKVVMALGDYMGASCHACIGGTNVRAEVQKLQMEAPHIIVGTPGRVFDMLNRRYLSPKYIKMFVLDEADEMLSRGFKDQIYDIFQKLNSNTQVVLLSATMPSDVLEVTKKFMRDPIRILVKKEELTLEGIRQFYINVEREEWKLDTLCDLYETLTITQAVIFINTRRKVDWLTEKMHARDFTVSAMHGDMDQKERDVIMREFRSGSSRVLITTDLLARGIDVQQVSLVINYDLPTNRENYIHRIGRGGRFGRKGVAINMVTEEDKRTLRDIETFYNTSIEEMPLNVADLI

Oryctolagus cuniculus = species on record: Oryctolagus cuniculus; assay: Inhibition of 80S ribosome complex formation in rabbit reticulocyte lysate in presence of 600 uM cyclohexamide assessed as increase in unbound mRNA at 50 uM; type: functional; method in brief: as §2
Nucleic Acid [26] = assay: Inhibition of EMCV IRES-mediated translation in Swiss mouse Krebs2 extract transfected with bicistronic mRNA by [35S]methionine metabolic labeling study; details: Encephalomyocarditis virus; method in brief: as §1
[27] = Inhibition of DED1-mediated helicase activity by helicase assay
Method in brief: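 Helicase assay used the RNA-1/11 duplex with 25 nM Ded1p and 1 mM ATP. Products were separated on gels, dried, and exposed to film at -80 °C for 12 h.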

Escherichia coli = assay: Inhibition of eIF4A-mediated cap-dependent protein synthesis in Escherichia coli S30 extract transfected with FF-HCV-Ren mRNA at 50 uM by [35S]methionine metabolic labeling study

## C[C@H]1C[C@@]2(O[C@H]3C[C@H]4[C@@H]5CC[C@H]6C[C@H](O)[C@H](O)C[C@]6(C)[C@H]5[C@@H](O)C[C@]4(C)[C@H]3[C@@]2(C)O)OC1(C)C
[1]
  IC50: 1700 nM

## C[C@H]1C[C@@]2(O[C@H]3C[C@H]4[C@@H]5CC[C@H]6C[C@H](O)[C@H](OC(=O)CCCC(=O)O)C[C@]6(C)[C@H]5[C@@H](O)C[C@]4(C)[C@H]3[C@@]2(C)O)OC1(C)C
[1]
  IC50: 2600 nM

## CC(=O)O[C@@H]1C[C@@]2(C)[C@@H](CC[C@@H]3[C@@H]2[C@@H](O)C[C@@]2(C)[C@H]3C[C@@H]3O[C@@]4(C[C@H](C)C(C)(C)O4)[C@](C)(O)[C@@H]32)C[C@@H]1O
[1]
  IC50: 1500 nM

## C[C@H]1C[C@]2(O[C@H]3C[C@H]4[C@@H]5CC[C@H]6C[C@H](O)[C@H](O)C[C@]6(C)[C@H]5[C@@H](O)C[C@]4(C)[C@H]3[C@@]2(C)O)OC1(C)C
[1]
  IC50: 19000 nM

## CC(=O)O[C@H]1C[C@@H]2CC[C@@H]3[C@H]([C@@H](O)C[C@@]4(C)[C@H]3C[C@@H]3O[C@]5(C[C@H](C)C(C)(C)O5)[C@](C)(O)[C@@H]34)[C@@]2(C)C[C@H]1O
[1]
  IC50: 52000 nM

## CC(=O)O[C@H]1C[C@@H]2CC[C@@H]3[C@H]([C@@H](O)C[C@@]4(C)[C@H]3C[C@@H]3O[C@@]5(C[C@H](C)C(C)(C)O5)[C@](C)(O)[C@@H]34)[C@@]2(C)C[C@H]1O
[1]
  IC50: 1700 nM

## CC(=O)O[C@@H]1C[C@@]2(C)[C@@H](CC[C@@H]3[C@@H]2[C@@H](O)C[C@@]2(C)[C@H]3C[C@@H]3O[C@]4(C[C@H](C)C(C)(C)O4)[C@](C)(O)[C@@H]32)C[C@@H]1O [EPIHIPPURIN 1]
[1]
  IC50: > 100000 nM

## C[C@H]1C[C@]2(O[C@H]3C[C@H]4[C@@H]5CC[C@H]6C[C@H](O)CC[C@]6(C)[C@H]5[C@@H](O)C[C@]4(C)[C@H]3[C@@]2(C)O)OC1(C)C [EPIHIPPURISTANOL]
[1]
  IC50: > 100000 nM

## CC(=O)O[C@@H]1CC[C@@]2(C)[C@@H](CC[C@@H]3[C@@H]2[C@@H](O)C[C@]24[C@H](O)O[C@]5(C)[C@H]2[C@H](C[C@@H]34)O[C@]52C[C@H](C)C(C)(C)O2)C1 [HIPPURISTANOHEMIACETAL]
[1]
  IC50: 91000 nM

## C[C@H]1C[C@@]2(O[C@H]3C[C@H]4[C@@H]5CC[C@H]6C[C@H](O)CC[C@]6(C)[C@H]5[C@@H](O)C[C@]4(C)[C@H]3[C@@]2(C)O)OC1(C)C [HIPPURISTANOL]
Nucleic Acid [2]
  inhibition: Active
[3]
  inhibition: Active
[4]
  inhibition: inactive
[5]
  inhibition: Active
Triticum aestivum
  inhibition: Active
HeLa [6]
  inhibition: Active
[7]
  inhibition: Active
[1]
  IC50: 400 nM
HeLa [8]
  inhibition: Active
[9]
  fold change (FC): 2
[10]
  inhibition: inactive
[11]
  inhibition: Active
[12]
  inhibition: Active
HeLa [13]
  inhibition: Active
HeLa [14]
  inhibition: Active
[15]
  inhibition: Active
HeLa [16]
  inhibition: Active
[17]
  inhibition: inactive
HeLa [18]
  inhibition: Active
HeLa [19]
  inhibition: Active
Nucleic Acid [20]
  inhibition: Active
[21]
  inhibition: Active
Nucleic Acid [22]
  inhibition: inactive
[23]
  inhibition: Active
[24]
  inhibition: Active
[25]
  inhibition: Active
Oryctolagus cuniculus
  inhibition: Active
Nucleic Acid [26]
  inhibition: Active
[27]
  inhibition: inactive
Escherichia coli
  inhibition: Active
